Data reported in the RNAGym collection of RNA variant scans (doi:10.1126/science.aae0568).
Fewer inactive variants are shown than the library holds.

B1: tRNA (parent)
chain: GUUCCGUUGGCGUAAUGGUAACGCGUCUCCCUCCUAAGGAGAAGACUGCGGGUUCGAGUCCCGUACGGAACG

Variants of: B1
Assay: yeast fitness relative to wild type (ratio to wild type); higher = fitter; tRNA-Arg(CCU), competitive growth, 37 C, YPD
How it was run: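 Changes in genotype frequencies gave Darwinian fitness relative to wild type. Frequencies were read by 100-nucleotide paired-end sequencing of gene amplicons before and after pooled Saccharomyces cerevisiae strains, carrying tRNA-Arg(CCU) gene variants at the native locus, were competed in YPD at 37°C for 24 hours in six replicates. A genotype was kept only with ≥ 100 starting reads, and estimates < 0.5 were set to 0.5.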

| Variant | yeast fitness |
| --- | --- |
| A14G C24U C55A G63C | ≤ 0.5 |
| A14C U16C C61U | ≤ 0.5 |
| A14C G25C U47A G63C | 0.678 |
| A14C G25C G48A | 0.608 |
| A14G C22U A37G A70C | ≤ 0.5 |
| A14C U53C | 0.713 |
| A14G C24A C31U A40U | ≤ 0.5 |
| A14G A21G G67A | 0.63 |
| A14G C24U G48C C66A | ≤ 0.5 |
| A14C G25A C33G A36U A45G G52C | ≤ 0.5 |
| A14C U32G U47C C55G | ≤ 0.5 |
| A14G A37C A65G | 0.659 |
| A14G A40U A65C | 0.533 |
| A14G A21U G56C G68C | 0.637 |
| A14G C22U A45U | 0.626 |
| A14C U19G U32A G52C | ≤ 0.5 |
| A14C G25C C27G C34U U35A G38A C66U | ≤ 0.5 |
| A14C G25A A40C C46U | ≤ 0.5 |
| A14C U19C C34U G39C G51C | ≤ 0.5 |
| A14G A15U U53C A69U | 0.599 |
| A14C U16A A21C G56A | ≤ 0.5 |
| A14G C22G U28A C31G C55A G68C | ≤ 0.5 |
| A14C U26A C34U C55G | 0.519 |
| A14G C27G | 0.562 |

| Variant | yeast fitness |
| --- | --- |
| A14G A15U G50U U64G | 0.542 |
| A14G A40C C62G C66U | ≤ 0.5 |
| A14C U64C | 0.935 |
| A14G A20C C33A A70G | ≤ 0.5 |
| A14G A57C C62U | ≤ 0.5 |
| A14C G25C | 0.583 |
| A14C G25A | 0.889 |
| A14G A45C G58A | 0.622 |
| A14C G51C U59G | ≤ 0.5 |
| A14G C22G U35G A40C A70G | ≤ 0.5 |
| A14C U28G | 0.625 |
| A14C U28C | 0.606 |
| A14G A40U C46G G50C A57U | ≤ 0.5 |
| A14C U16G A21G A70U | ≤ 0.5 |
| A14C U16C C62U A65U | ≤ 0.5 |
| A14G A40G C46U | 0.57 |
| A14C G68U | 0.583 |
| A14G C24A C31U A40U A70G | 0.571 |
| A14C U19G C31G C33U A42G G48A G52A | ≤ 0.5 |
| A14G A42G G51C | ≤ 0.5 |
| A14G A40G U47C | 0.551 |
| A14G A15C A69C A70G | 0.618 |
| A14G C22G | 0.806 |
| A14G A21C A65C | 0.539 |

| Variant | yeast fitness |
| --- | --- |
| A14G C24G C31U C55G G63C | ≤ 0.5 |
| A14G A21C C30G | ≤ 0.5 |
| A14G A20U C29G C33U | 0.543 |
| A14G A15C U26C U35G C49G | ≤ 0.5 |
| A14G C22G U26C C31G | 0.615 |
| A14G A57G G68C | 0.616 |
| A14C U19A A20C | ≤ 0.5 |
| A14C U28A U53G | 0.57 |
| A14C G44A C46A G52A C66U | ≤ 0.5 |
| A14C U47C A57C | ≤ 0.5 |
| A14C U28A U54C G56C G58A | ≤ 0.5 |
| A14G A15U U32G C34G U47C G63C | ≤ 0.5 |
| A14G C24G C31U C55A C61A | ≤ 0.5 |
| A14G C24U A43C A70U | ≤ 0.5 |
| A14G C22U C29A | ≤ 0.5 |
| A14G A36U G50A C62G | ≤ 0.5 |
| A14C G25C C66U | 0.531 |
| A14G A42C C62A | ≤ 0.5 |
| A14G A21C U35A A43G | ≤ 0.5 |
| A14G A36G U47A | ≤ 0.5 |
| A14G A15C U35C C46A A69U | ≤ 0.5 |
| A14C U32G A45G U64C | ≤ 0.5 |
| A14G A36U C46G C62A A69C | ≤ 0.5 |
| A14G A69U A70C | 0.726 |

| Variant | yeast fitness |
| --- | --- |
| A14G A20C G67C | 0.534 |
| A14G A20C A40C A45G C46A | ≤ 0.5 |
| A14G C22U C24G A42C A57G | ≤ 0.5 |
| A14C G23A C29U U35C G48A | ≤ 0.5 |
| A14G C24G G44C G58C G68U | ≤ 0.5 |
| A14G A57U A65U | ≤ 0.5 |
| A14G A21C A36C A43U G67U | ≤ 0.5 |
| A14C U19A A21G C31U | ≤ 0.5 |
| A14G C24U C30U C60A | ≤ 0.5 |
| A14G A15C G51C C61G | ≤ 0.5 |
| A14G C24U G52A C60U | ≤ 0.5 |
| A14G A15C A37C C46A A69U | ≤ 0.5 |
| A14G A21C A36C A43U | ≤ 0.5 |
| A14G A15C C46A U64G A65U | ≤ 0.5 |
| A14G A40U C55A G68U | ≤ 0.5 |
| A14C U26C U54C C55G C61A | ≤ 0.5 |
| A14G A20U A36U G51C G52C C60U G67A | ≤ 0.5 |
| A14G A21U C62G | ≤ 0.5 |
| A14G A70U | 0.662 |
| A14G C22A C29U G56C G58C C66U | ≤ 0.5 |
| A14C G25C G52A C66U | ≤ 0.5 |
| A14G A37C | 0.73 |
| A14G A20C C30U C66U | ≤ 0.5 |
| A14C G18C U28A C30G A43G A57G C60U A65C G67U | 0.557 |

| Variant | yeast fitness |
| --- | --- |
| A14C U16C G51C G58A C60A | ≤ 0.5 |
| A14G A36U A37C C49A U53G | ≤ 0.5 |
| A14G A21G C33U A43C | ≤ 0.5 |
| A14G A43C A45G G50A | ≤ 0.5 |
| A14G A15G U54C | 0.569 |
| A14G A15C C30U G56C A69C | ≤ 0.5 |
| A14G A43C G52C | ≤ 0.5 |
| A14G A15U G25C C49U | 0.619 |
| A14C U54A | 0.528 |
| A14C U28A U59G A65U | ≤ 0.5 |
| A14G C22G U64A | ≤ 0.5 |
| A14C U16A C66U | ≤ 0.5 |
| A14C U19C C27A A43G | ≤ 0.5 |
| A14C U16C G44A U54C C61U A69C | ≤ 0.5 |
| A14G A42G C46G A57G | ≤ 0.5 |
| A14C U16A U26C C66U A69C | ≤ 0.5 |
| A14G A15U C34U | 0.505 |
| A14G A21U C30A A36U C60U A69C | ≤ 0.5 |
| A14C G56C | 0.567 |
| A14G A20C C60U | ≤ 0.5 |
| A14G A36U G39A C60G | ≤ 0.5 |
| A14G A20G A69C | 0.528 |
| A14C U16A G63A | ≤ 0.5 |
| A14G A42U A45C U59A | ≤ 0.5 |

| Variant | yeast fitness |
| --- | --- |
| A14G C24G C31U C55A | 0.552 |
| A14G A43C | 0.823 |
| A14G A43U | 0.803 |
| A14G A20C C46G | 0.635 |
| A14C U54A U59C C61G | ≤ 0.5 |
| A14C U19A U59C A69G | 0.652 |
| A14G C24G C31U G68A | ≤ 0.5 |
| A14G C22G C30G G68A | ≤ 0.5 |
| A14G A69G | 0.821 |
| A14G A69U | 0.921 |
| A14G C24G G50A C55G | ≤ 0.5 |
| A14G A36G G48A | 0.555 |
| A14C G58A | 0.868 |
| A14G A37C A70C | 0.624 |
| A14C G44C A70C | 0.56 |
| A14G A42U | 0.873 |
| A14G A45C | 0.718 |
| A14G C27A A45U G67C | 0.521 |
| A14G A15C U26A G48C C49U U59C | ≤ 0.5 |
| A14G C24U C49U | 0.675 |
| A14G A15C C24G A45G | ≤ 0.5 |
| A14G C24G G52A | ≤ 0.5 |
| A14G C27A U54G | ≤ 0.5 |
| A14G A15G A37U C55U | ≤ 0.5 |

| Variant | yeast fitness |
| --- | --- |
| A14G C24G | 0.597 |
| A14C G18C G56A | ≤ 0.5 |
| A14G A21C C30G A57U | ≤ 0.5 |
| A14G A21C C30G A57G | ≤ 0.5 |
| A14G A15U G25C U54A | ≤ 0.5 |
| A14C G25A A37U A42G | ≤ 0.5 |
| A14G C22G A70U | 0.774 |
| A14G C24U A57G | 0.639 |
| A14G A20C A36U G39C | ≤ 0.5 |
| A14C U53A A65C A70G | 0.587 |
| A14G C24G C31U C66G | ≤ 0.5 |
| A14C U16A U54A G58C | ≤ 0.5 |
| A14G C24G A42C G63A | ≤ 0.5 |
| A14C G25A C29G C46G C61A | 0.569 |
| A14G A65G A70C | 0.755 |
| A14C G48C | 0.658 |
| A14G A15G U32A | ≤ 0.5 |
| A14G A36U C46A G51A | ≤ 0.5 |
| A14C U47C C66U | ≤ 0.5 |
| A14G A36U | 0.658 |
| A14G A36C | 0.561 |
| A14G A42U G68C | ≤ 0.5 |
| A14G C22G U35A | 0.61 |
